# Screening results: PubChem BioAssay, several laboratories
# Hits are enriched below; roughly 1.3% of the tested compounds scored in any of these assays.
# Rad51 HR inh = human RAD51 strand exchange inhibitors, primary screen, biochemical, fluorescence; hit rate 0.085% among 200,000; DNA repair protein RAD51 homolog 1 (Homo sapiens), Q06609; AID 1385, 2008; hRad51 DNA strand exchange, fluorescence dequenching; inhibition, % at 10 µM;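 active = inhibition above 40% at the single screening dose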;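 note: 0% = DMSO control wells and 100% = blanks with heterologous ssDNA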
#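 Material: human Rad51–ssDNA filaments; Probe or stimulus: labelled 47-mer dsDNA for strand exchange; Doses: single 10 µM dose; Incubation: 37 °C 15-min filament assembly, 30-min compound preincubation, 15-min exchange; Technique: FRET fluorescence dequenching, excitation 485 nm, emission 520 nm; Measure: Fluorescence-based percent inhibition, control- and blank-normalised; Benchmarks: plate control and blank wells.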
# TAG inh = inhibitors of triacylglycerol accumulation, primary screen, cell-based, uHTS, fluorescence, H9c2. H9c2 cells, Nile Red lipid (TAG) fluorescence; cells loaded with 200 µM oleic acid. hit rate 0.66% among 230,000. inhibition, % at 12.5 µM;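 active = pattern-corrected inhibition of lipid staining of at least 50% with the nuclear-stain viability signal not falling by more than 50%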;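 note: 0% = DMSO wells and 100% = triacsin C control wells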
# PKD1 kinase inh = inhibitors of human PKD1 kinase, biochemical, fluorescence polarization; inhibition, % (no concentration beside the values); AID 797, 2007; PKD1 kinase fluorescence polarization assay; hit rate 0.056% among 200,000; in the data active = inhibition above about 50%
# Hck-Nef inh = inhibitors of Nef-activated human Hck kinase, primary screen, biochemical, Z-Lyte FRET, 384-well, Hck-YEEI. Tyrosine-protein kinase HCK (Homo sapiens), P08631. Recombinant Hck-YEEI plus Nef, Z-Lyte FRET kinase assay. inhibition, % at 20 µM. hit rate 0.68% among 220,000. AID 463187, 2010;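 active = Hck-Nef kinase inhibition above about 50%, limit read from the data; inactive = inhibition below that limit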;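 note: 0% = DMSO with Hck plus Nef and 100% = Hck alone without Nef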
# Mdm2 ligase inh = MDM2-luciferase reporter signal enhancers, primary screen, MDM2 E3 ligase inhibitor project, cell-based, luminescence, 1536-well. E3 ubiquitin-protein ligase Mdm2 (Homo sapiens), Q00987. cell-based MDM2 ubiquitination luciferase reporter, 2 h; 0 = plate control, 100 = twice control, blank-subtracted. signal enhancement, % at 5 µM. hit rate 0.11% among 210,000;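 active = signal enhancement of 30% or more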;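 note: luminescence tracks abundance of the self-degrading MDM2-luciferase fusion protein; higher signal means inhibition of MDM2 E3 ligase activity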
#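 Assay system: stable mammalian line carrying autodegrading MDM2–luciferase fusion reporter; amount: 2000 cells seeded into each well; buffer or medium: DMEM; benchmarks: plate control and blank wells; signal: luciferase luminescence; timing: 2 h compound exposure at 37 °C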
# PERK inh = block of dimerizer-induced PERK translation repression, primary screen, PERK inhibitor project, CHO PERK-DD cells, SEAP luminescence, HTS. CHO PERK-DD fusion, SEAP luminescence translation reporter. hit rate 0.17% among 220,000. inhibition, % at 5.6 µM. Eukaryotic translation initiation factor 2-alpha kinase 3 (Homo sapiens), Q9NZJ5;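 active = inhibition above the mean inhibition of all tested compounds plus 3 SD, set separately per screening campaign, cut at about 2.9% in these data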;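 note: PERK kinase domain activated by AP20187 dimerizer at 100 nM; 0% = DMSO with dimerizer and 100% = rapamycin at 8.4 µM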
# Target sequence (Q9NZJ5 whole entry, looked up, the tested form may be a part): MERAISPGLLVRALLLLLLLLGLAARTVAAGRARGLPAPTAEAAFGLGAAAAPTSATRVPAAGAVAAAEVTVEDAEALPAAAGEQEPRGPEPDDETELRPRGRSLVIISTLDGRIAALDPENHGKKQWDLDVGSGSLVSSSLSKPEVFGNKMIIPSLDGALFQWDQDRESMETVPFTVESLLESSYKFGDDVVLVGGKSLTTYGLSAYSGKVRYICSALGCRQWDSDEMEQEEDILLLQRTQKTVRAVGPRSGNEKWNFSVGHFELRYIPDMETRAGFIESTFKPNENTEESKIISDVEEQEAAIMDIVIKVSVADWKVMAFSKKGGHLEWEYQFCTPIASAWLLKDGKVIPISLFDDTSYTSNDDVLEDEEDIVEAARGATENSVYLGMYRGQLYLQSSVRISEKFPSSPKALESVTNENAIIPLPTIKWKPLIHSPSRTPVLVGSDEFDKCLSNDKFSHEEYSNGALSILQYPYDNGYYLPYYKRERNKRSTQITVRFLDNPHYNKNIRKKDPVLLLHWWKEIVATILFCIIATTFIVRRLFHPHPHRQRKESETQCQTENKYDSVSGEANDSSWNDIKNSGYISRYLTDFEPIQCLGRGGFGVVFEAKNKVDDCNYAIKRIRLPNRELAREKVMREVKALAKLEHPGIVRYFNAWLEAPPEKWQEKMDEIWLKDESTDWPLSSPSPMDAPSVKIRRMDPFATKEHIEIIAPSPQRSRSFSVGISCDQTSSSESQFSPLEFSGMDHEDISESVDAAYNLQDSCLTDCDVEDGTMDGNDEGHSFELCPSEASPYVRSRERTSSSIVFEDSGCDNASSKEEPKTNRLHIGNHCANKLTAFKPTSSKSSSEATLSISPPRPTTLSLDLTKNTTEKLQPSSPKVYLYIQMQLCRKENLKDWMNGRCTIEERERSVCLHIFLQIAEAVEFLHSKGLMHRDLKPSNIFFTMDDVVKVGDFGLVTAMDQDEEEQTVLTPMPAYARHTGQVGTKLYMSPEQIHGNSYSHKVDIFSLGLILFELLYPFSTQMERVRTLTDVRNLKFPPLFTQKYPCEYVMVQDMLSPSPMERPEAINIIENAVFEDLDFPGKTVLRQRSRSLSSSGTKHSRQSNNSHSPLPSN
# TAG conf = triacylglycerol accumulation inhibitors, retest, confirmation, cell-based, single concentration, Nile Red fluorescence, H9c2; H9c2 lipid accumulation; cells loaded with 200 µM oleic acid; shares compounds with TAG inh; AID 651629, 2012; inhibition, % at 12.5 µM; hit rate 71% among 990;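 active = mean inhibition across replicates of 40% or more; inactive = mean inhibition below 40%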;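 note: plate controls were DMSO only wells for no effect and Triacsin C treated wells for full effect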
# Active calls of the source: *; i = inactive; nt = not tested or not shown.
SMILES,Rad51 HR inh,TAG inh,PKD1 kinase inh,Hck-Nef inh,Mdm2 ligase inh,PERK inh,TAG conf
Cc1ccc(-c2nc(CCN3C(=O)c4ccccc4C3=O)cs2)cc1,-10,nt,0,-1,-6,0,nt
COc1ccc(C[C@H]2CN3C(=NC[C@@H]3Cc3ccc(O)cc3)N2CCNC(=O)c2ccc(C)c(Br)c2)cc1,-11,62*,-10,-6,nt,2,49*
N#C/C(=C\c1ccc(OC(F)F)cc1)C(=O)N1CCCCC1,-5,83*,nt,25,nt,0,2
CC(C)n1cnc2c(NCc3ccccc3)nc(NCc3ccccc3)nc21,-8,1,nt,28,5,nt,nt
O=C(NCCCN1CCOCC1)NC1CCCCC1,6,-14,-8,2,2,0,nt
O=C(Nc1cccc(NS(=O)(=O)c2ccc(S(=O)(=O)NC3CC3)cc2)c1)c1ccccn1,-4,56*,-12,-2,-2,0,25
Cc1cc(C)nc(NC(=NCCc2c[nH]c3ccccc23)NC(=O)Nc2ccc(Cl)c(Cl)c2)n1,-2,67*,-1,-2,0,0,70*
CCC(=NCCc1c(C)[nH]c2ccc(OC(F)(F)F)cc12)C1=C(O)CC(c2ccccc2)CC1=O (stereo unspecified),3,51*,-3,22,-4,0,72*
CC(C)CNC(=O)c1coc(=O)c(Br)c1,4,60*,2,1,-8,-1,17
Cc1cc(Cl)ccc1NC(=O)/C=N/O,28,7,nt,20,-2,0,nt
COC(=O)CCC(=O)NNC(=O)CCC(=O)Nc1cccc(Cl)c1C,3,nt,-5,18,-18,0,nt
COc1ccc(C)cc1Nc1nnc(C)c(=O)[nH]1,2,-2,2,5,-16,3,nt
CCN1CCN(Cc2ccc(NC(=O)c3ccc(C)c(NC(=O)C(=O)c4c[nH]c5ccccc45)c3)cc2C(F)(F)F)CC1,-6,77*,nt,13,14,nt,79*
CN(C)CCCN1c2ccccc2Sc2ccc3ccccc3c21,nt,50*,nt,nt,nt,nt,60*
CCc1c(C)c2ccc(O)c(CN(C)C)c2oc1=O,0,nt,3,59*,14,0,nt
O=C1CC(N2CCN(c3ccccc3F)CC2)C(=O)N1c1ccc(F)cc1 (stereo unspecified),-2,2,3,7,nt,0,nt
COc1ccc(C(=O)NNC(=O)Cc2ccc(-c3ccccc3)cc2)cc1OC,-2,57*,0,0,-6,0,36
O=S(=O)(c1ccccc1)N1N=C(c2cccs2)CC1c1ccc(F)cc1 (stereo unspecified),6,-7,-9,-2,-9,0,nt
CN(C)CCNC(=O)c1coc(=O)c(Br)c1,-2,0,2,8,-11,2,nt
Cc1cc(NC(=O)c2sccc2C)n(-c2nc3ccccc3[nH]2)n1,nt,64*,2,26,nt,1,59*
CCC(c1nnnn1Cc1ccccc1)N1CCN(c2ccc(OC)cc2)CC1 (stereo unspecified),3,3,1,23,1,0,nt
OCC1OC(n2ccc3c(NO)ncnc32)C(O)C1O (stereo unspecified),nt,130,nt,nt,nt,nt,nt
COc1cc2c(cc1OC)[C@@H](NC(=O)COc1ccccc1)[C@H](OCc1ccccc1)C2,nt,-21,nt,nt,nt,nt,nt
Cc1ccc(-c2nn(-c3ccccc3)cc2CSC(=N)N)cc1,7,53*,-10,2,-22,-1,109*
Nc1nc2ccccc2n1/N=C/c1ccc(-c2ccccc2)o1,nt,48,-9,2,-9,-1,nt
SMILES,Rad51 HR inh,TAG inh,PKD1 kinase inh,Hck-Nef inh,Mdm2 ligase inh,PERK inh,TAG conf
COc1cc(OC)cc(C(=O)Nc2ccc(N3CCN(C(=O)c4cccs4)CC3)cc2)c1,nt,0,nt,nt,nt,nt,nt
Cc1ccccc1-n1c(C)cc(/C=C2/C(=N)N3C(c4ccccc4)=CSC3=NC2=O)c1C,-34,nt,-13,0,-3,0,nt
COC(=O)c1c(C(=O)OC)c2ccncn2c1Cl,10,nt,3,0,-16,1,nt
COc1ccc(CN2C(=O)/C(=C/c3ccc(-c4ccc(Cl)c(C(=O)O)c4)o3)SC2=S)cc1,i,nt,2,-17,-8,0,nt
CCOc1ccc(CCNC(=O)c2cc3sccc3n2CC)cc1OCC,-3,79*,0,10,-12,-2,40
CCC(=O)c1ccc(OCCn2cnc3ccccc32)cc1,6,-20,-11,-6,-37,1,nt
Cc1cc(C)c2nc(-c3ccncc3)cc(C(=O)N3CCN(Cc4ccccc4Cl)CC3)c2c1,nt,62*,nt,nt,nt,nt,59*
COc1ccc(-c2oc(=O)c3cc(OC)c(OC)cc3c2/C=C/c2ccc([N+](=O)[O-])cc2)cc1,nt,54*,nt,nt,nt,nt,31
COc1cc(OC)cc(C(=O)N[C@H](C(=O)Nc2ccc3c(c2)OCO3)C(C)C)c1,1,3,0,27,-2,1,nt
COc1ccc(C(C(=O)NC(C)(C)C)N(Cc2cccs2)C(=O)CCC(=O)Nc2cc(C)on2)cc1 (stereo unspecified),11,70*,-12,-6,0,-1,49*
CC(=O)NC1C(=O)N=C(SCc2ccccc2)NC1=O (stereo unspecified),-6,3,2,-1,-9,2,nt
Cc1cc(C)cc(-n2c3ccc(NC(=O)Cc4cccc5ccccc45)cc3c(=O)n2C)c1,nt,51*,nt,nt,nt,nt,50*
CCOc1cc(/C=C(/C#N)c2ccc(F)cc2)ccc1OCc1ccc(C(=O)O)o1,11,8,-13,27,14,0,nt
Cc1cc(C)c2nc(N(CCCN(C)C)C(=O)c3ccc(S(=O)(=O)N4CC(C)OC(C)C4)cc3)sc2c1 (stereo unspecified),nt,15,nt,nt,nt,nt,nt
Cc1c(C#N)c(O)n(CCO)c(=O)c1N=Nc1ccc2c(c1)COC2=O,-13,85*,nt,4,-16,1,94*
